Laboratory results taken from ChEMBL document CHEMBL2062426 (J Med Chem, 2012).

Assays:
[1] = target: Neutrophil collagenase (Homo sapiens, UniProt P22894); experiment: Inhibition of MMP8 using (7-methoxycoumarin-4-yl)acetyl-Pro-Leu-Gly-Leu-(3-(2,4-dinitrophenyl)-L-2,3-diaminopropionyl)Ala-Arg-NH2 as substrate incubated for 30 mins prior to substrate addition measured for 10 mins by fluorometry
Procedure, shortened: (§1)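 Activated MMP-8 or MMP-9 (2 nM) was preincubated with inhibitor (10 pM–1 mM) in 50 mM Tris-HCl pH 7.5 with 0.2 M NaCl, 5 mM CaCl2, 20 μM ZnSO4 and 0.05% Brij 35 at 37 °C for 30 min. Fluorogenic substrate (10 μL of 50 μM into 90 μL) was then added. Rates from the first 10 min were plotted against inhibitor concentration, and values are the mean of three experiments.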

[2] = target: Matrix metalloproteinase-9 (Homo sapiens, UniProt P14780); experiment: Inhibition of MMP9 using (7-methoxycoumarin-4-yl)acetyl-Pro-Leu-Gly-Leu-(3-(2,4-dinitrophenyl)-L-2,3-diaminopropionyl)Ala-Arg-NH2 as substrate incubated for 30 mins prior to substrate addition measured for 10 mins by fluorometry; procedure, shortened: as §1
Sequence of Matrix metalloproteinase-9 (P14780 whole entry): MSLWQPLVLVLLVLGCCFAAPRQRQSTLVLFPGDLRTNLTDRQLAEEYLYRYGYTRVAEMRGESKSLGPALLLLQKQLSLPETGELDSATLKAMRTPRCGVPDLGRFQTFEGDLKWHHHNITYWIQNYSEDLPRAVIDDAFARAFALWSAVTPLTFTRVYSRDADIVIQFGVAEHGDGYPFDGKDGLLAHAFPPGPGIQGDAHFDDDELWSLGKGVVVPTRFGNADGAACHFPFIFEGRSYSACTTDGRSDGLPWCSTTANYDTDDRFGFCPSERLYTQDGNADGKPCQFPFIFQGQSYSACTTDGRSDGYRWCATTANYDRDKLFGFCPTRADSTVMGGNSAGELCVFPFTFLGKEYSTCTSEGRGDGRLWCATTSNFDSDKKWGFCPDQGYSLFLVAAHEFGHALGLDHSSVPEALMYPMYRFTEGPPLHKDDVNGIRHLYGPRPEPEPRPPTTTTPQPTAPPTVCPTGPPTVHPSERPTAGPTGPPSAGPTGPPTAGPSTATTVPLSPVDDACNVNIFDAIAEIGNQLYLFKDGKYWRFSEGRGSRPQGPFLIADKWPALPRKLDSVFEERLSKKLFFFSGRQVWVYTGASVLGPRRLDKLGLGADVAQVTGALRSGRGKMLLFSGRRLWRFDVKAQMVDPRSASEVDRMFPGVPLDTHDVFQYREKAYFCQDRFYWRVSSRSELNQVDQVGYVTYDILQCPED

[3] = target: Collagenase 3 (Homo sapiens, UniProt P45452); experiment: Inhibition of MMP13 using (7-methoxycoumarin-4-yl)acetyl-Pro-Leu-Gly-Leu-(3-(2,4-dinitrophenyl)-L-2,3-diaminopropionyl)Ala-Arg-NH2 as substrate incubated for 30 mins prior to substrate addition measured for 10 mins by fluorometry
[4] = target: 72 kDa type IV collagenase (Homo sapiens, UniProt P08253); experiment: Inhibition of MMP2 using (7-methoxycoumarin-4-yl)acetyl-Pro-Leu-Gly-Leu-(3-(2,4-dinitrophenyl)-L-2,3-diaminopropionyl)Ala-Arg-NH2 as substrate incubated for 30 mins prior to substrate addition measured for 10 mins by fluorometry
Sequence of 72 kDa type IV collagenase (P08253 whole entry): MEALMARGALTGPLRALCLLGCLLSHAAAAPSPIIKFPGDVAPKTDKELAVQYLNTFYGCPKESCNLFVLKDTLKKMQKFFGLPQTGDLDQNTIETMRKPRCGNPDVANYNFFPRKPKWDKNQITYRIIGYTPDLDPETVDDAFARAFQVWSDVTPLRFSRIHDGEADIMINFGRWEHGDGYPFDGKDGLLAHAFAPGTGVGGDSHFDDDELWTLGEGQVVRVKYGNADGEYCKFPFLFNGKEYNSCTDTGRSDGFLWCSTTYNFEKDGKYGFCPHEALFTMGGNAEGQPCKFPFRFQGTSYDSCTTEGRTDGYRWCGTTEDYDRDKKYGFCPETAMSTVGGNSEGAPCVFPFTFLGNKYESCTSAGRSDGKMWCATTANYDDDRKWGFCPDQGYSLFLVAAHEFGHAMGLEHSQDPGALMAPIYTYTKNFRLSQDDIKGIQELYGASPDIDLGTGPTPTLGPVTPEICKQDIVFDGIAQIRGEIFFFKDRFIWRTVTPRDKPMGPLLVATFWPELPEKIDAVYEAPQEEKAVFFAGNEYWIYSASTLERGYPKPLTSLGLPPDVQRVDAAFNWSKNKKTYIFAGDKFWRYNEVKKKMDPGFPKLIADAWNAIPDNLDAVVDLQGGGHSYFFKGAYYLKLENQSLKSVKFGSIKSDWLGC

Sequence of Neutrophil collagenase (P22894 whole entry): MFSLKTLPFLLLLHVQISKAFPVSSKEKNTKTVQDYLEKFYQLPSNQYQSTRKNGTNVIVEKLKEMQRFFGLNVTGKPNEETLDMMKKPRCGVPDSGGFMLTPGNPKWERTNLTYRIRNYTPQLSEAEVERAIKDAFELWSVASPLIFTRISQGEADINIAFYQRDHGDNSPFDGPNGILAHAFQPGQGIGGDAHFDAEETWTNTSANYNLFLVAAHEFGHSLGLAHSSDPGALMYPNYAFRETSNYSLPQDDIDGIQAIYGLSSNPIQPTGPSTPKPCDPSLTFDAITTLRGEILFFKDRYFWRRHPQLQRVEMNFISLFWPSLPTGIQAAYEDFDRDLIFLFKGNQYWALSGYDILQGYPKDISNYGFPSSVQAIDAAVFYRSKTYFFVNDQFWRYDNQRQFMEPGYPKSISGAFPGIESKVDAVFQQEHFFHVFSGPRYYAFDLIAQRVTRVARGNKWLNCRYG

Compound	IC50 [1] [nM]	IC50 [2] [nM]	IC50 [3] [nM]	IC50 [4] [nM]
COc1ccc(S(=O)(=O)N(Cc2cn(CCOCCOCCOCCn3cc(CN([C@@H](C(=O)NO)C(C)C)S(=O)(=O)c4ccc(OC)cc4)nn3)nn2)[C@@H](C(=O)NO)C(C)C)cc1	> 100000	> 100000	> 100000	> 100000
COc1ccc(S(=O)(=O)N(Cc2ccc(OCCOCCOCCOCCOCc3cn(CCF)nn3)cc2)[C@@H](C(=O)NO)C(C)C)cc1	0.2	0.6	6	2
COc1ccc(S(=O)(=O)N(Cc2cn([C@@H]3O[C@H](CO)[C@@H](O)[C@H](O)[C@H]3F)nn2)[C@@H](C(=O)NO)C(C)C)cc1	0.5	0.6	0.5	0.2
COc1ccc(S(=O)(=O)N(Cc2cn(CCOCCOCCOCCOc3cccnc3F)nn2)[C@@H](C(=O)NO)C(C)C)cc1	5	4	1	3
COc1ccc(S(=O)(=O)N(Cc2cn(CCOCCOCCOCCN=[N+]=[N-])nn2)[C@@H](C(=O)NO)C(C)C)cc1	9	0.9	6	1.2
COc1ccc(S(=O)(=O)N(Cc2cn(CCF)nn2)[C@@H](C(=O)NO)C(C)C)cc1	0.02	0.03	0.006	0.13
C#CCOCCOCCOCCOCCOc1ccc(CN([C@@H](C(=O)NO)C(C)C)S(=O)(=O)c2ccc(OC)cc2)cc1	0.11	0.37	0.09	0.35
COc1ccc(S(=O)(=O)N(Cc2cn(CCOCCOCCOCCOS(=O)(=O)c3ccc(C)cc3)nn2)[C@@H](C(=O)NO)C(C)C)cc1	0.03	0.06	0.02	0.07
